Results from PMC2854012 (Cancer chemotherapy and pharmacology, 2009).
Entries after “also recorded” stand apart in the source; their conditions may differ.

Experiments:
[1] = system: insulin-stimulated glucose transport; conditions: cited from earlier work
[2] = system: patients with refractory neoplasms; conditions: cited from earlier work
[3] = Plasma pharmacokinetics of UCN-01 in patients; assay type: in vivo, human
Method in brief: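 Heparinized blood drawn in cycle 1 before dosing, 12, 24, 48 and 72 h after infusion start, and 12, 24 and 48 h after infusion end. Cycle 2 sampled pre-dose, at 36 h and 24 h post-end. Plasma spun 1200 x g, 5 min, 4°C, stored -80°C; assayed by HPLC-UV. Noncompartmental analysis: Cmax by inspection; λz from ≥3 terminal points; t1/2 = 0.693/λz; linear-trapezoidal AUC extrapolated by Ct/λz; CL = dose/AUC.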

protein kinase C = conditions: cited from earlier work
[4] = system: patients with advanced malignancies; test: Phase I safety and toxicity, DLT and MTD of UCN-01 with prednisone; assay type: in vivo, human
Method in brief: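 Open-label single-arm escalation with 3-6 patients per level. Test compound by continuous IV infusion, 72 h (days 3-5) in cycle 1, then 36 h from day 3; levels 17, 24, 34 mg/m2/24 h. Oral glucocorticoid 60 mg/m2/day, days 1-5; 28-day cycles. Graded by NCI CTC v2.0. DLT: grade 3-4 non-hematologic (separate hyperglycemia rules), grade 4 granulocytopenia or thrombocytopenia. MTD: ≤1 of 6 with DLT.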

[5] = system: patients with advanced malignancies; test: Tumor response by RECIST in the phase I trial of UCN-01 with prednisone; assay type: in vivo, human; conditions: 15 patients
Method in brief: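 Tumor response assessed radiographically every two cycles by RECIST. Patients received continuous IV test compound (72 h in cycle 1, 36 h thereafter) plus oral glucocorticoid 60 mg/m2/day on days 1-5, in 28-day cycles.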

[6] = 15 patients, 55 courses, with prednisone
[7] = drug-related adverse events, 15 patients, all dose levels

Structure (SMILES): CN[C@@H]1C[C@H]2O[C@@](C)([C@@H]1OC)n1c3ccccc3c3c4c(c5c6ccccc6n2c5c31)C(=O)NC4 [Staurosporine]
- effect on insulin-stimulated glucose transport [1]: inhibit insulin-stimulated glucose transport

Structure (SMILES): CN[C@@H]1C[C@H]2O[C@@](C)([C@@H]1OC)n1c3ccccc3c3c4c(c5c6ccccc6n2c5c31)C(=O)N[C@@H]4O [UCN-01, 7-hydroxy staurosporine]
- toxicity at the dose level above the single-agent MTD ([2]; 159 mg/m^2 over 72 h): grade 4 hyperglycemia and vomiting
- MTD, single agent, cycle 1 ([2]; over 72h, same schedule): 127.5 mg/m^2
- duration of prolonged disease stabilization ([2]; patient with alk-positive anaplastic large-cell lymphoma): > 2.5 years
- partial response ([2]; patient with melanoma): One partial response
- "free" UCN-01 levels at the end of infusion ([2]; supernatant of ultracentrifuged plasma, 24 mg/m^2/day for 3 days): 200 to 600 nmol/L
- MTD, single agent, subsequent cycles ([2]; total dose administered over 36 h): 63 mg/m^2
- Clearance Mean ([3]; cycle 1, 72-h IV infusion, UCN-01 17 mg/m^2/24 h, with prednisone): 5.4 mL/h/m^2
- Clearance Mean ([3]; cycle 1, 72-h IV infusion, UCN-01 24 mg/m^2/24 h, with prednisone): 3.1 mL/h/m^2
- Clearance Mean ([3]; cycle 1, 72-h IV infusion, UCN-01 34 mg/m^2/24 h, with prednisone): 4.2 mL/h/m^2
- half-life ([3]; human, plasma, intravenous, half-life, at the MTD, with prednisone): ~18.8 days
- Cmax ([3]; human, plasma, intravenous, mean Cmax, at the MTD, with prednisone): ~12000 ng/mL
- AUC(0-inf) ([3]; human, plasma, iv, AUCinf Mean, cycle 1, 72-h IV infusion, UCN-01 17 mg/m^2/24 h, with prednisone): 3130 µg·h/mL
- Cmax ([3]; human, plasma, iv, Cmax Mean, cycle 1, 72-h IV infusion, UCN-01 17 mg/m^2/24 h, with prednisone): 10000 ng/mL
- clearance ([3]; range over all dose levels (17, 24 and 34 mg/m^2/24 h x 72 h)): 2.13−5.47 mL/h/m^2
- IC50 (protein kinase C): 4 to 30 nM
- cumulative toxicities [4, 6]: no cumulative toxicities
- grade 4 adverse events [4, 6]: no grade 4 adverse events
- patients developing some grade of hyperglycemia ([4]; 15 patients, with prednisone): All patients
- MTD and recommended phase II dose, cycle 2 and beyond ([4]; CIV over 36 h, with prednisone 60 mg/m^2/day for 5 days every cycle): 36 mg/m^2/cycle
- reduction in the maximum dose of UCN-01 that could be safely administered ([4]; combination with prednisone versus single agent on the same schedule): 44%
- DLTs ([4]; dose level 2 (72 mg/m^2 total dose over 72 h for cycle 1 followed by 36 mg/m^2/cycle), six patients): without any DLTs
- grade 3 hyperglycemia, patients ([4]; dose level 3 (102 mg/m^2 total dose over 72 h for cycle 1 followed by 51 mg/m^2/cycle)): three
- DLT: grade 3 hypophosphatemia during cycle 1, patients ([4]; dose level 3 (102 mg/m^2 total dose over 72 h for cycle 1 followed by 51 mg/m^2/cycle), six patients): Two of the six patients
- Anemia grade 2, No. of patients [4, 7]: 2 (1)
- Headache grade 2, No. of patients [4, 7]: 2 (1)
- Hyperglycemia grade 2, No. of patients [4, 7]: 2 (9)
- Hypoalbuminemia grade 2, No. of patients [4, 7]: 2 (2)
- Hyponatremia grade 3, No. of patients [4, 7]: 3 (1)
- Hypophosphatemia grade 2, No. of patients [4, 7]: 2 (6)
- Hypophosphatemia grade 3, No. of patients [4, 7]: 3 (4)
- Leucopenia grade 2, No. of patients [4, 7]: 2 (1)
- Leucopenia grade 3, No. of patients [4, 7]: 3 (1)
- Neutropenia grade 2, No. of patients [4, 7]: 2 (1)
- Rash/desquamation grade 2, No. of patients [4, 7]: 2 (1)
- Visual (photophobia) grade 2, No. of patients [4, 7]: 2 (1)
- MTD and recommended phase II dose, cycle 1 ([4]; total dose CIV over 72 h, with prednisone 60 mg/m^2/day for 5 days every cycle): 72 mg/m^2
- GI toxicity ([4]; with prednisone): did not observe any significant GI toxicity
- pulmonary toxicity ([4]; with prednisone): did not observe any pulmonary toxicity
- patients with stable disease for longer than two cycles [5]: five
- response as defined by RECIST criteria [5]: No objective responses; also recorded: None of the 15 patients had a response
